In ChEMBL document CHEMBL1132962, “1,2-Dibenzamidobenzene inhibitors of human factor Xa” (J Med Chem, 2000) one finds K ass data, which are given here for 48 compounds.

The target in test [1] is Prothrombin (Homo sapiens) (UniProt P00734). The experiment in a line: Apparent association constant against Coagulation factor II. Put shortly:
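Human α-thrombin, 5.9 nM, with chromogenic substrate Bz-Phe-Val-Arg-pNA at 0.2 mM. Uses the same general protocol as the fXa assay: pNA release read at 405 nm, with inhibitors auto-diluted in triplicate. Apparent Kass = [Eb]/[Ef][Io−Ib] at concentrations giving 20–80% inhibition. Values are mean ± SD when n≥3 and the average when n=2.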

Test [2] deals with Coagulation factor X (Homo sapiens) (UniProt P00742). The experiment in a line: Apparent association constant against coagulation factor X. Put shortly:
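Purchased human fXa, 3.2 nM final, in buffer of 0.06 M tris, 0.3 M NaCl, pH 7.4, with 1 mg/mL HSA in the enzyme diluent. Inhibitor is added in MeOH at 4–8 concentrations in triplicate, then Bz-Ile-Glu-Gly-Arg-pNA (0.3 mM stock in water) starts the reaction. Hydrolysis is read at 405 nm. Free and bound enzyme come from standard curves. Apparent Kass = [Eb]/[Ef][Io−Ib] at 20–80% inhibition.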

Chain of Coagulation factor X (Homo sapiens) (P00742 41-179 limits assumed): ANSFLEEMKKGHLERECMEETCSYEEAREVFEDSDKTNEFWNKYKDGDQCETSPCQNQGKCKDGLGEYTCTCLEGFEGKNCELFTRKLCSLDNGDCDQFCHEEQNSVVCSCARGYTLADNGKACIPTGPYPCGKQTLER
Chain of Coagulation factor X (Homo sapiens) (P00742 235-488 limits assumed): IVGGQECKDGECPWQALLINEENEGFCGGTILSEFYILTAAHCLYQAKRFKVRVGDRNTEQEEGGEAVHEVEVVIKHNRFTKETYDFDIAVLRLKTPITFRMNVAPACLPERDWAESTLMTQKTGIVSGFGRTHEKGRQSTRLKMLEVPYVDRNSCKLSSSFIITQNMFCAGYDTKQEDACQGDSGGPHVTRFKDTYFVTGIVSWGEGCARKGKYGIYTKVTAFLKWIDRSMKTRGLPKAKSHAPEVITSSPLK

As for `COc1ccc(C(=O)Nc2ccccc2NC(=O)c2ccc(S(C)(=O)=O)cc2)cc1`, the K ass in test [1] is 0 l M-1; in test [2], 530000 l M-1.
Regarding `COc1ccc(C(=O)Nc2cccc(O)c2NC(=O)c2ccc(OC)cc2)cc1`, the K ass in test [1] is 10000 l M-1; in test [2], 450000 l M-1.
On to `COc1ccc(C(=O)Nc2ccccc2NC(=O)c2ccc(-c3ccccc3)cc2)cc1`, for which the K ass in test [1] is 0 l M-1; in test [2], 1.1e+06 l M-1.
As to `COc1ccc(C(=O)Nc2ccccc2NC(=O)c2ccc(C(C)C)cc2)cc1`, the K ass in test [1] was 80000 l M-1; in test [2] it was 4.91e+06 l M-1.
Taken in the same sequence, the figures for `COc1ccc(C(=O)Nc2ccccc2NC(=O)c2ccc(C(C)(C)OC)cc2)cc1` were 20000 l M-1 and 2.35e+06 l M-1.
The corresponding values for `CC(C)(C)c1ccc(C(=O)Nc2ccccc2NC(=O)c2ccc(OC(F)(F)F)cc2)cc1` are 0 l M-1 and 0 l M-1.
The corresponding values for `COc1ccc(C(=O)Nc2ccccc2NC(=O)c2ccc(OC)cc2Cl)cc1` are 30000 l M-1 and 710000 l M-1.
For the compound `COc1ccc(C(=O)Nc2ccccc2NC(=O)c2ccc(C(C)(C)C)cc2)cc1`, the K ass in test [1] was 50000 l M-1; in test [2], 7.31e+06 l M-1.
The corresponding values for `COc1ccc(C(=O)Nc2cc(O)ccc2NC(=O)c2ccc(C(C)(C)C)cc2)cc1` are 50000 l M-1 and 3.56e+06 l M-1.
Taken in the same sequence, the figures for `COc1ccc(C(=O)Nc2ccccc2NC(=O)c2ccc(C(=O)C(F)(F)F)cc2)cc1` were 0 l M-1 and 10000 l M-1.
Take `COc1ccc(C(=O)Nc2ccc(O)cc2NC(=O)c2ccc(C(C)(C)C)cc2)cc1`: the K ass in test [1] is 40000 l M-1.
Consider `CCOc1ccc(C(=O)Nc2ccccc2NC(=O)c2ccc(OC)cc2)cc1`, for which the results for the K ass in test [1] and in test [2] were 0 l M-1 and 640000 l M-1, respectively.
Taken in the same sequence, the figures for `COc1ccc(C(=O)Nc2cccc(NC(=O)c3ccc(OC)cc3)c2)cc1` were 0 l M-1 and 0 l M-1.
Taken in the same sequence, the figures for `COc1cccc(C(=O)Nc2ccccc2NC(=O)c2ccc(C(C)(C)C)cc2)c1` were 0 l M-1 and 20000 l M-1.
Taken in the same sequence, the figures for `COc1ccc(C(=O)Nc2ccccc2NC(=O)c2ccc(OC(C)(C)C)cc2)cc1` were 10000 l M-1 and 820000 l M-1.
In the case of `COc1ccc(C(=O)Nc2c(OC)ccc(OC)c2NC(=O)c2ccc(OC)cc2)cc1`, the K ass in test [1] was 10000 l M-1; in test [2], 770000 l M-1.
Taken in the same sequence, the figures for `COc1ccc(C(=O)Nc2ccccc2NC(=O)c2ccc(S(=O)(=O)N(C)C)cc2)cc1` were 0 l M-1 and 660000 l M-1.
As for `COc1ccc(C(=O)Nc2ccc(OC)cc2NC(=O)c2ccc(OC)cc2)cc1`, the K ass in test [2] was 1.25e+06 l M-1.
On to `CCCOc1ccc(C(=O)Nc2ccccc2NC(=O)c2ccc(OC)cc2)cc1`, for which the results for the K ass in test [1] and in test [2] were 0 l M-1 and 440000 l M-1, respectively.
The corresponding values for `CCCCOc1ccc(C(=O)Nc2ccccc2NC(=O)c2ccc(OC)cc2)cc1` are 0 l M-1 and 80000 l M-1.
Taken in the same sequence, the figures for `CC(C)(C)c1ccc(C(=O)Nc2ccccc2NC(=O)c2ccc(F)cc2)cc1` were 0 l M-1 and 510000 l M-1.
Taken in the same sequence, the figures for `CCc1ccc(C(=O)Nc2ccccc2NC(=O)c2ccc(C(C)(C)C)cc2)cc1` were 0 l M-1 and 10000 l M-1.
Consider `COc1ccc(C(=O)N(C)c2ccccc2N(C)C(=O)c2ccc(OC)cc2)cc1`, for which the K ass in test [1] and in test [2] was 0 l M-1 throughout.
Turning to `COc1ccc(C(=O)Nc2ccc(C(=O)O)cc2NC(=O)c2ccc(OC)cc2)cc1`, the K ass in test [1] was 20000 l M-1; in test [2] it was 320000 l M-1.
The corresponding values for `COc1ccc(C(=O)Nc2ccccc2NC(=O)c2ccc(OC)cc2)cc1` are 20000 l M-1 and 840000 l M-1.
`COc1ccc(C(=O)Nc2ccccc2N(C)C(=O)c2ccc(OC)cc2)cc1`: the results for the K ass in test [1] and in test [2] were 0 l M-1 and 20000 l M-1, respectively.
The corresponding values for `CC(C)(C)c1ccc(C(=O)Nc2ccccc2NC(=O)c2cccc(F)c2)cc1` are 0 l M-1 and 400000 l M-1.
Taken in the same sequence, the figures for `CC(C)(C)c1ccc(C(=O)Nc2ccccc2NC(=O)c2ccc(Cl)cc2)cc1` were 50000 l M-1 and 2.92e+06 l M-1.
Taken in the same sequence, the figures for `COc1ccc(C(=O)Nc2ccccc2NC(=O)c2ccc([S+](C)[O-])cc2)cc1` (stereo not drawn) were 0 l M-1 and 430000 l M-1.
For the compound `COc1ccc(C(=O)Nc2ccccc2NC(=O)c2ccc(SC)cc2)cc1`, the K ass in test [1] was 20000 l M-1; in test [2], 1.63e+06 l M-1.
As to `C=Cc1cccc(C(=O)Nc2ccccc2NC(=O)c2ccc(C(C)(C)C)cc2)c1`, the K ass is 0 l M-1 in test [1] and 560000 l M-1 in test [2].
Consider `COc1ccc(C(=O)Nc2ccc(NS(C)(=O)=O)cc2NC(=O)c2ccc(C(C)(C)C)cc2)cc1`, for which the K ass is 110000 l M-1 in test [1] and 7.65e+06 l M-1 in test [2].
With `COc1ccc(C(=O)Nc2ccc(O)cc2NC(=O)c2ccc(N(C)C)cc2)cc1`, the K ass is 50000 l M-1 in test [1] and 2.55e+07 l M-1 in test [2].
The corresponding values for `CC(C)(C)c1ccc(C(=O)Nc2ccccc2NC(=O)c2ccccc2)cc1` are 70000 l M-1 and 380000 l M-1.
The corresponding values for `COc1ccc(C(=O)Nc2ccccc2NC(=O)c2ccc(Oc3ccccc3)cc2)cc1` are 0 l M-1 and 290000 l M-1.
In the case of `COc1ccc(C(=O)Nc2ccccc2NC(=O)c2ccc(OC)cc2OC)cc1`, the K ass is 20000 l M-1 in test [1] and 520000 l M-1 in test [2].
Regarding `COc1ccc(C(=O)Nc2ccc(Cl)cc2NC(=O)c2ccc(OC)cc2)cc1`, in test [2], the K ass is 420000 l M-1.
As for `CCCCCCOc1ccc(C(=O)Nc2ccccc2NC(=O)c2ccc(OC)cc2)cc1`, the K ass in test [1] and in test [2] was 0 l M-1 each time.
Regarding `COc1ccc(C(=O)Nc2ccc(O)cc2NC(=O)c2ccc(OC)cc2)cc1`, the K ass is 20000 l M-1 in test [1] and 640000 l M-1 in test [2].
As to `CCc1ccc(C(=O)Nc2cc(O)ccc2NC(=O)c2ccc(OC)cc2)cc1`, the K ass in test [1] is 40000 l M-1; in test [2] it was 2.68e+06 l M-1.
The corresponding values for `COc1ccc(C(=O)Nc2ccccc2NC(=O)c2ccc(N(C)C)cc2)cc1` are 50000 l M-1 and 1.69e+07 l M-1.
The corresponding values for `COc1ccc(C(=O)Nc2ccc(C)cc2NC(=O)c2ccc(OC)cc2)cc1` are 20000 l M-1 and 450000 l M-1.
The corresponding values for `COc1ccc(C(=O)Nc2cc(C(=O)O)ccc2NC(=O)c2ccc(C(C)(C)C)cc2)cc1` are 80000 l M-1 and 3.99e+06 l M-1.
Take `Cc1ccc(C(=O)Nc2ccccc2NC(=O)c2ccc(C(C)(C)C)cc2)cc1`: the K ass was 0 l M-1 in test [1] and 280000 l M-1 in test [2].
Taken in the same sequence, the figures for `C=Cc1ccc(C(=O)Nc2ccccc2NC(=O)c2ccc(C(C)(C)C)cc2)cc1` were 10000 l M-1 and 3.05e+06 l M-1.
In the case of `COc1ccc(C(=O)Nc2cc(NS(C)(=O)=O)ccc2NC(=O)c2ccc(C(C)(C)C)cc2)cc1`, the K ass in test [1] was 130000 l M-1; in test [2], 1.3e+07 l M-1.
Taken in the same sequence, the figures for `COc1ccc(C(=O)Nc2ccccc2NC(=O)c2ccc(OC(C)C)cc2)cc1` were 40000 l M-1 and 1.19e+06 l M-1.
Taken in the same sequence, the figures for `COc1ccc(C(=O)Nc2ccc(C(=O)O)cc2NC(=O)c2ccc(C(C)(C)C)cc2)cc1` were 70000 l M-1 and 1.28e+07 l M-1.
